# Compound activity from PubChem.
# A selection: hits, their analogues and other compounds. The true share with any hit is near 5.8%.
# ROMK primary: human ROMK K+ channel modulation, primary screen | 130,000 tested, 2% active | B-score at 10 µM | AID 1918 | Tet-inducible ROMK, thallium flux fluorescence; actives lie on both sides | P48048;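 active means signal ratio slope over the read window, or its plate-corrected B-score, at least 3 SD from the plate mean, either direction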;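 further: B-score of the F/F0 ratio slope over 7 to 12 s after thallium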
# Target sequence (P48048 whole entry, looked up): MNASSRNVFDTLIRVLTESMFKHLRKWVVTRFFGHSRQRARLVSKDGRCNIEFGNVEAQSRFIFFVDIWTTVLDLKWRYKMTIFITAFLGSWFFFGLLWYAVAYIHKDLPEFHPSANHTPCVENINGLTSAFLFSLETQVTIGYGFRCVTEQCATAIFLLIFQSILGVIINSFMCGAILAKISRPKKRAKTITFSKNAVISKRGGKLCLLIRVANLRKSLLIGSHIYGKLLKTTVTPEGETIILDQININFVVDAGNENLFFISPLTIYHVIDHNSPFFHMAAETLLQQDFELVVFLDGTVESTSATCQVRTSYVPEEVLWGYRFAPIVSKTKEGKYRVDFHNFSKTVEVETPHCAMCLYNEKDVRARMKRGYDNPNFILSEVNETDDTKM
# RBBP9 inh: inhibitors of human serine hydrolase RBBP9 | O75884 | 220,000 tested, 0.2% active | recombinant RBBP9, FP-Rh probe fluorescence polarization | inhibition, % at 7.94 µM | AID 1515;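 active means inhibition above the campaign mean of all tested compounds plus 3 SD, cut at about 14% in these data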;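 further: plate controls were DMSO wells with RBBP9 for no effect and wells lacking RBBP9 protein for full effect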
# Target sequence (O75884 whole entry, looked up): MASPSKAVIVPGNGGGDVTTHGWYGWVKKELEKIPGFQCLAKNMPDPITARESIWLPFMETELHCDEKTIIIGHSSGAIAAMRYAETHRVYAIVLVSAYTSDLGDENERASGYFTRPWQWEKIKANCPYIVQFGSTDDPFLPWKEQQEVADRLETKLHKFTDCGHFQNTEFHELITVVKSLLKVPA
#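 Measured by – fluorescence polarization · Test system – RBBP9 protein · Input – 2.5 µM RBBP9 dispensing solution, before mixing · Measure – percent inhibition from mP, scaled between DMSO and no-protein wells · Benchmarks – DMSO-treated enzyme wells and wells lacking RBBP9 · Times – preincubation 30 min plus labeling 45 min at 25 °C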
# 14-3-3 Bad PPI: disrupts binding of bovine 14-3-3 zeta to phospho-Bad peptide; inhibition, % at 21.7 µM; 220,000 tested, 0.71% active; TR-FRET 14-3-3zeta/Dy647-pBad peptide displacement, 1 h;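 active means inhibition above about 70%, limit read from the data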;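 further: 0% = full 14-3-3 plus peptide FRET controls and 100% = background without 14-3-3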
# p47phox inh: p47phox (human) inhibition | p47phox/p22phox peptide binding, fluorescence polarization, 2 h | inhibition, % at 24.7 µM | 220,000 tested, 0.53% active | AID 1274;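 active means inhibition above about 30%, limit read from the data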;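 further: 0% = p47phox with labelled peptide and 100% = labelled peptide alone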
# WT yeast gro inh: growth inhibition of WT yeast, mitochondrial fusion screen; mitochondrial fusion phenotypic screen, WT strain; inhibition, % at 10 µM; 190,000 tested, 2.1% active; in the data active means inhibition above about 58%; tested in S. cerevisiae
# Cl transport mod: modulators of human KCC2 chloride dependent transport; B-score of Tl+ flux slope (higher = more flux/activation; lower = inhibition) at 10 µM; AID 1456; 190,000 tested, 2.2% active; Q9H2X9; KCC2 cells, thallium flux FluoZin-2 fluorescence;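 active means thallium flux slope and its plate-corrected score both differing from the plate sample mean at a set confidence after two filtering rounds, in either direction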;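 further: slope of fluorescence scaled to starting intensity during 10 to 20 s after thallium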
# An asterisk follows results filed as active; nt = not tested or not shown; [ ] = dose if it differs, or a comment.
SMILES,ROMK primary,RBBP9 inh,14-3-3 Bad PPI,p47phox inh,WT yeast gro inh,Cl transport mod
OCCC1CN(Cc2ccon2)CCN1CCc1ccccc1 (centres undefined),1.36,-4.0,-2.3,5.4,-7.2,nt
COC(=O)c1ccc(=O)c2nc3/c(=C/O)c(O)cc(=O)c3[nH]c12,0.243,7.7,73.2*,-10.0,nt,0.784
CCOC(=O)c1cccc(N2C(=O)c3ccccc3S2(=O)=O)c1,-0.583,6.4,3.7,80.5*,26.9,-0.547
Cc1ccc(NCc2nc3ccccc3n2C)cc1,nt,-3.6,-3.3,-2.7,11.4,-1.44
CCCCNC(=S)N(C)/N=C/c1ccc2c(c1)OCO2,nt,-7.3,-7.5,-9.6,78.4*,-0.281
O=P(O)(COc1ccccc1)COc1ccccc1,nt,-6.6,71.8*,-9.6,14.5,nt
O=C(c1ccc(N2CCOCC2)cc1[N+](=O)[O-])N1CCOCC1,1.33,-6.9,-10.5,-7.2,-2.6,-0.00985
CCn1c(Cc2c(C)[nH]c3ccccc23)nnc1SCC(=O)NCc1ccco1,nt,-4.7,-12.2,-1.9,-23.8,-0.938
CCCN1C(=O)/C(=C/c2ccc(C)s2)NC1=S,5.52*,7.4,-8.8,-5.8,7.3,39.8*
N#Cc1c(N)nc2c(c1-c1ccc3c(c1)OCO3)CCc1ccccc1-2,0.873,0.1,-9.6,-9.7,62.1*,-1.98
CCCCNC(=O)c1cc2c(=O)n3cccc(C)c3nc2n(Cc2ccccc2)c1=N,nt,2.1,74.8*,-14.2,-5.9,-0.931
Cc1nn2c3ccccc3nc2n(Cc2ccccc2)c1=O,nt,0.8,nt,nt,nt,0.652
Nc1c(C(=O)Nc2ccccc2)sc2nc(-c3ccco3)ccc12,0.0796,11.3,76.1*[fluorescence artefact?],-14.1,-8.2,nt
Cc1[nH]c2ccccc2c1/C=N/NC(=O)C1CC1(c1ccccc1)c1ccccc1 (centres undefined),0.861,-5.5,-10.0,-49.3,83.7*,-0.786
O=C(O)c1ccccc1NC(=S)NC(=O)c1cccc2ccccc12,0.512,-0.7,-1.7,2.3,0.1,-0.182
CCNc1nc(SCCOc2ccc(C)cc2)nc(N(C)C)n1,nt,-6.1,-9.8,-9.7,10.9,0.0455
Cc1[nH]c2c(C)cccc2c1CC(=O)O,-0.273,-1.3,86.2*,-10.8,-1.6,-0.533
Cc1cc(N2CCN(S(=O)(=O)c3ccc(Cl)cc3)CC2)c2ccccc2n1,2.74,-0.1,-10.3,-10.6,10.5,nt
Cc1ccc(C)c(NC(=S)NCCc2ccc(F)cc2)c1,-0.552,-7.9,-9.9,-14.6,68.7*,-2.43
Cc1cccc(NC(=O)CN2C(=O)N/C(=C/c3cc(C)n(-c4ccncc4)c3C)C2=O)c1,0.299,5.2,23.9,45.6*,-7.1,0.359
CC1CCCCC1NCC(=O)Nc1ccccc1-c1ccccc1 (centres undefined),nt,-8.2,70.9*,-3.2,7.5,-0.638
Cc1[nH]c2ccccc2c1CC(=O)O,1.94,-3.6,-16.6,-23.6,-2.9,nt
Cc1cccc(N/N=C(\C=N\N)C(=O)c2ccc(Br)cc2)c1,0.111,-9.7,-22.0,-37.5,76.6*,1.47
Cc1cc(/C=N/n2cnnc2)c(C)n1-c1ccc(OCc2ccc(F)cc2)cc1,nt,-1.9,-12.2,-13.1,62.1*,-0.0385
Cc1cc(CN2CCOCC2)c(O)c(C2(C)CCCCC2)c1,-0.196,-9.2,-2.9,-1.2,85.3*,0.544
SMILES,ROMK primary,RBBP9 inh,14-3-3 Bad PPI,p47phox inh,WT yeast gro inh,Cl transport mod
CCOC(=O)C1(S(=O)(=O)c2ccc(Cl)cc2)CCN(Cc2ccc(Cl)cc2)CC1,nt,-6.9,-2.7,-12.2,71.5*,-1.67
Cc1cccc(/C(N)=N/OC(=O)Cc2ccccc2)c1,-0.291,0.1,-0.1,-3.5,14.5,-0.581
CCN(CC)S(=O)(=O)c1ccc(NC(=O)c2cccc3c2C(=O)N(CCOC)C3)cc1,nt,-5.0,84.1*[fluorescence artefact?],-4.3,1.6,-0.387
O=c1[nH][nH]c2c(N=Cc3ccccc3O)ccc(F)c12,nt,4.2,70.3*,133.9*,nt,-1.65
Cc1cccc(/C=N/NC(=O)c2ccc(Br)cc2)c1,1,-9.2,-7.4,-2.3,-6.8,-0.577
Cc1cc(C)cc(NC(=S)NC2CC3CCC(C2)N3Cc2ccco2)c1 (centres undefined),nt,-1.9,-1.2,2.0,79.2*,-0.652
CCCC(=O)Nc1ccc(C=C(C(C)=O)C(C)=O)cc1,-0.291,-9.7,0.8,5.1,nt,0.846
COc1cc(/C=N/NC(=S)NC2CC3CC2C2C=CCC32)ccc1O (centres undefined),nt,2.9,-2.9,-6.0,nt,0.311
Cc1onc(-c2c(F)cccc2Cl)c1C(=O)OCN1C(=O)c2ccccc2C1=O,0.0281,-12.7,-2.5,-10.7,-4.9,-1.32
Cc1ccnc(NS(=O)(=O)c2ccc(N=CC3=C(O)CC(C)(C)CC3=O)cc2)n1,-1.08,-8.5,16.2,6.3,66.7*,1.23
COc1ccc(C(=O)NCC(=O)OCC(=O)Nc2cc([N+](=O)[O-])ccc2F)cc1,0.587,-1.0,7.3,-8.6,3.2,-0.272
N=c1n(Cc2ccccc2)c2ccccc2n1CC(O)COc1ccc(Cl)cc1Cl (centres undefined),-1.65,-2.2,6.0,48.2*,93.8*,1.12
COc1ccc(CCN2C(=S)N(C)C(=O)C2CC(=O)Nc2ccc(OC)cc2)cc1 (centres undefined),-0.123,-8.7,-0.8,-6.3,0.0,-0.149
C#CCOCCOCCOCCNc1nc(N2CCN(C(=O)Cn3cc(CCO)nn3)CC2)nc(N2CCN(C(=O)[C@H]([C@@H](C)O)n3cc(CCCCN)nn3)CC2)n1,0.0231,-8.0,48.6,-4.8,5.7,0.758
O=C(OCCN1CCN(c2ncc(C(F)(F)F)cc2Cl)CC1)c1ccc(F)cc1,nt,-6.6,-12.6,-7.2,-12.4,nt
O=C(CCNC(=O)Cn1ccc2ccccc2c1=O)NCCc1ccc(Cl)cc1,nt,-4.1,-3.2,-7.1,4.5,-1.09
CCOC(=O)c1c(O)c2cc(Cl)ccc2n(CC)c1=O,nt,-4.6,7.7,-3.5,nt,-1.82
Cc1nc(-c2cn[nH]c2-c2ccc(O)cc2O)cs1,-3.09*,-11.4,9.0,-12.9,10.6,0.224
O=C(NC1CCSC1)c1cccc(Cl)c1 (centres undefined),0.84,4.2,-4.3,-6.0,nt,-0.504
CCOC(=O)N1CCN(C(=O)CSCC(=O)Nc2nc(-c3ccc(OC)cc3)cs2)CC1,nt,9.9,-0.1,-6.4,25.1,-0.461
Cc1ccc(CCNC(=O)CNC(=O)c2cccs2)cc1,-0.621,-13.1,-0.3,3.5,12.3,0.124
O=S(=O)(Nc1ccccc1)c1ccc2c(c1)CCO2,-0.509,-7.7,1.4,-14.3,nt,-0.673
Cc1cccc(/C=C2/SC(=O)N(Cc3ccccc3Cl)C2=O)n1,nt,-6.7,-12.1,-14.3,5.1,nt
